Most compounds without a hit are left out; they make up all but 1.6% or so of the library.
TDP2 absorb: blocks human TDP2 phosphodiesterase activity; recombinant TDP2, T5PNP hydrolysis, p-nitrophenol absorbance 415 nm; inhibition, % at 12.8 µM; 0.34% of 370,000 active;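 active = inhibition above the mean of all tested compounds plus 3 SD, set per campaign, cut at about 25% in these data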
Target sequence (O95551 whole entry, looked up): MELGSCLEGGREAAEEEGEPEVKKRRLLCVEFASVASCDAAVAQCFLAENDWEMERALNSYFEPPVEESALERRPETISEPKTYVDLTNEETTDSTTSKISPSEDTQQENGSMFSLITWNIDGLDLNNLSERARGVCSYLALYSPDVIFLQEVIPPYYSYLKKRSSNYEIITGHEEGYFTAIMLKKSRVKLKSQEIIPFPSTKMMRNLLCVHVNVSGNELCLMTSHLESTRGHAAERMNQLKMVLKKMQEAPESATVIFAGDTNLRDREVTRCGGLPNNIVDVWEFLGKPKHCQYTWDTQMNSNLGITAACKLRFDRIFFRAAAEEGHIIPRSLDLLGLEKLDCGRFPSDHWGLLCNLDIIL
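Material: recombinant human TDP2; quantity: TDP2 enzyme at 120 nM final; medium: Tris-HCl pH 7.5 with MgCl2; compound: single concentration, 12.8 µM nominal, with 1% DMSO; incubation: 2 h enzyme incubation at 37 °C; signal: epi absorbance; measure: percent inhibition; benchmarks: high control without enzyme, low control DMSO plus TDP2; repeats: singlicate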
UHRF1 binding: UHRF1 methyl-DNA binding inhibition; Q96T88; UHRF1 binding to methylated oligo, TR-FRET; inhibition, % at 4.4 µM; 0.75% of 370,000 active; AID 687016; in the data active = inhibition above about 21%;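 also: UHRF1 SRA domain binding a hemimethylated CpG hairpin DNA probe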
MBD2 DNA inh: MBD2-methylated oligo binding inhibition; TR-FRET, MBD2 binding to methylated oligonucleotide; 0.31% of 370,000 active; inhibition, % at 4.4 µM; in the data active = inhibition above about 13%
LEDGF integ inh: blocks HIV-1 LEDGF/p75-dependent DNA integration. TR-FRET IN-LEDGF/p75 DNA integration, Eu/Cy5. inhibition, % at 3.7 µM. 0.64% of 370,000 active. AID 743269;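 active = inhibition above the screen-wide mean plus 3 SD, cut at about 13% in these data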;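 also: signal is the Cy5 over europium emission ratio at 671 and 618 nm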
IN multimer act: counter-screen for LEDGF/p75 integration inhibitors: HIV-1 integrase multimerization activators. TR-FRET HIV-1 integrase multimerization, biochemical. activation, % at 7.7 µM. shares compounds with LEDGF integ inh. 17% of 2,000 active. AID 1053131; in the data active = activation above about 8.9%
TR-FRET interf: counter-screen for LEDGF/p75 integration inhibitors: TR-FRET optical interference. 2,000 tested, under 10 active. shares compounds with LEDGF integ inh. inhibition, % at 7.7 µM. AID 1053135. TR-FRET optical interference counterscreen, HIV-1 IN multimerization;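 active = inhibition above the mean over all tested compounds plus 3 SD, which no compound reached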
IN-LEDGF confirm: confirmation of HIV-1 LEDGF/p75-dependent integration inhibitors; shares compounds with LEDGF integ inh; TR-FRET LEDGF/p75-dependent HIV-1 integration, biochemical; inhibition, % at 3.7 µM; 36% of 2,000 active; in the data active = inhibition above about 14%
Of the large screens only hits and unclear results are named; the others gave an inactive call (follow-up assays come after a bar, where shown).

O=C1S/C(=C\C=C\c2ccco2)C(=O)N1c1ccc(O)cc1	LEDGF integ inh 31 | IN multimer act 17 | TR-FRET interf inactive | IN-LEDGF confirm 28
COC(=O)c1cccc(NC(=O)Cn2cnc3c2c(=O)n(C)c(=O)n3C)c1	none
CN(C)c1ccc(N=Cc2cccn2C)cc1	TDP2 absorb 25, LEDGF integ inh 22 | IN multimer act inactive | TR-FRET interf inactive | IN-LEDGF confirm inactive
COCCN1C(=O)N[C@@H](c2cccc(F)c2)C(C(=O)OC)=C1C	LEDGF integ inh 28.8 | IN multimer act inactive | TR-FRET interf inactive | IN-LEDGF confirm inactive
OCCC1CN(Cc2ccc3nonc3c2)CCN1Cc1ccsc1 (stereo not given)	none
CC(=O)c1ccc(NC(=O)C(C)OC(=O)/C=C/c2ccco2)cc1 (stereo not given)	LEDGF integ inh 19 | IN multimer act inactive | TR-FRET interf inactive | IN-LEDGF confirm inactive
Cc1c(C(=O)NCCC#N)sc(=O)n1Cc1ccc(C(=O)N(C)C)cc1	LEDGF integ inh 32 | IN multimer act inactive | TR-FRET interf inactive | IN-LEDGF confirm inactive
COc1cc(NC(=O)CCn2c(=O)oc3ccccc32)cc(OC)c1OC	none
COc1ccc(OC)c(/C=N/NC(=O)CCc2c(C)n[nH]c2C)c1	none
COC(=O)[C@]12C[C@H](CC(=O)NCc3ccc(OC)c(OC)c3)C(=O)N(CCC3=CCCCC3)C1=C[C@H](C1CCCC1)O[C@@H]2C	none
C=CCn1c(N)c(C(=O)Nc2ccccc2)c2nc3ccccc3nc21	LEDGF integ inh 21 | IN multimer act inactive | TR-FRET interf inactive | IN-LEDGF confirm inactive
Cc1ccccc1NC(=S)C1=C(O)c2sccc2N(C)S1(=O)=O	none
COc1ccc(COC(=O)CCN=C2NS(=O)(=O)c3ccccc32)cc1F	none
O=C1OC(c2ccccc2)=N/C1=C\C=C\c1ccco1	UHRF1 binding 32.2, LEDGF integ inh 40.8 | IN multimer act inactive | TR-FRET interf inactive | IN-LEDGF confirm inactive
COc1cc(/C=N/n2c(COc3ccccc3)n[nH]c2=S)cc(Br)c1O	none
Cc1cc(NC(=O)CCC(=O)N(CC(=O)NCC2CCCO2)c2ccc(Cl)c(Cl)c2)no1 (stereo not given)	none
O=C(N/N=C/C=C/c1ccco1)C(O)c1ccccc1 (stereo not given)	LEDGF integ inh 26 | IN multimer act inactive | TR-FRET interf inactive | IN-LEDGF confirm 26
CC(C)C[C@H]1COc2cc(Br)ccc2S(=O)(=O)N1	none
CC1=C(C#N)c2nc(N)c(C#N)c(C)c2/C1=C\c1ccc(OCC(=O)O)c(Cl)c1	none
CCN(CC)S(=O)(=O)c1cccc(-c2nnc(SCC(N)=O)n2N)c1	none
CCOC(=O)N1CCN(S(=O)(=O)c2ccc(OCC(=O)OC)c(Cl)c2)CC1	none
CCCC(=O)OCCNc1cc(SCc2ccco2)c2nonc2c1[N+](=O)[O-]	none
COc1ccc(CNc2ccc(N3CCN(C(C)=O)CC3)cc2)cc1OC	LEDGF integ inh 15.5 | IN multimer act inactive | TR-FRET interf inactive | IN-LEDGF confirm inactive
CCOC(=O)/C=C(\C)Sc1cc(=O)oc2ccccc12	none
O=C1C=C(Nc2cccc(O)c2)CC(c2ccco2)C1 (stereo not given)	LEDGF integ inh 14.0 | IN multimer act inactive | TR-FRET interf inactive | IN-LEDGF confirm inactive
S=c1[nH]nc(-c2cc(-c3ccco3)[nH]n2)n1-c1ccccc1Cl	LEDGF integ inh 14 | IN multimer act inactive | TR-FRET interf inactive | IN-LEDGF confirm 15
CCOc1ccc2[nH]c(C(=O)N/N=C/c3cc(OC)c(OC)c(OC)c3)cc2c1	none
S=C(NCCCN1CCOCC1)Nc1ccc(Cl)cc1	none
COc1ccc(C(=O)NNC(=O)c2ccccc2[N+](=O)[O-])cc1[N+](=O)[O-]	none
Cc1cc(C)cc(CC(=O)N2CCC2(C)C(=O)NS(=O)(=O)c2cccc(OC(F)F)c2)c1 (stereo not given)	LEDGF integ inh 17 | IN multimer act inactive | TR-FRET interf inactive | IN-LEDGF confirm inactive
Cc1cccc(N2C(=O)C(Oc3ccc(Cl)cc3Cl)C2C=O)c1C (stereo not given)	none
CN(C)c1ccc(-c2nnc(SCC3CCCO3)n2C)cc1 (stereo not given)	none
Cc1cc(NC(=O)CSc2nnc(-c3ccncc3)n2Cc2ccccc2)n(-c2ccccc2)n1	LEDGF integ inh 70 | IN multimer act inactive | TR-FRET interf inactive | IN-LEDGF confirm inactive
CC(C)CSc1nnc(-c2ccco2)n1C	LEDGF integ inh 23.4 | IN multimer act inactive | TR-FRET interf inactive | IN-LEDGF confirm inactive
O=c1[nH]c2cc3c(cc2cc1CN(Cc1cccs1)Cc1nnnn1Cc1ccco1)OCCO3	none
CC1=CC(C)(C)NC(=O)N1c1ccc(C)cc1	none
CC(=O)c1cccc(-c2ccc3c(c2)C(C)(Cc2ccc(S(C)(=O)=O)cc2)C(=O)N3)c1 (stereo not given)	LEDGF integ inh 48.5 | IN multimer act inactive | TR-FRET interf inactive | IN-LEDGF confirm inactive
Cc1cccnc1NC(=O)C1CCN(S(=O)(=O)c2c(C)noc2/C=C/c2ccco2)CC1	LEDGF integ inh 24.1 | IN multimer act inactive | TR-FRET interf inactive | IN-LEDGF confirm inactive
Cc1cccc(NC(=O)COC(=O)[C@@H]2CCCN2C(=O)c2cccs2)c1	LEDGF integ inh 27.5 | IN multimer act inactive | TR-FRET interf inactive | IN-LEDGF confirm inactive
C/C=C/C=C/C(=O)[C@@H]1[C@@H]([C@]2(C)OC(=O)C(C)=C2O)[C@H]2/C(=C(O)/C=C/C=C/C)C(=O)[C@]1(C)C(=O)C2(C)O (stereo not given in full)	UHRF1 binding 48, LEDGF integ inh 45 | IN multimer act inactive | TR-FRET interf inactive | IN-LEDGF confirm 78
Cc1ccc(C(=O)O)cc1N1C(=O)c2cccc3c([N+](=O)[O-])ccc(c23)C1=O	LEDGF integ inh 14 | IN multimer act inactive | TR-FRET interf inactive | IN-LEDGF confirm 27
Cc1cc(NC(=O)CSc2nnc(-c3ccncc3)n2C)n(-c2ccccc2)n1	none
O=Cc1cn(CC(=O)NCC2CCCO2)c2ccccc12 (stereo not given)	none
COCC(=O)N1CCC(Oc2ccc(C(=O)N3CCCCCC3)cc2)CC1	LEDGF integ inh 28.2 | IN multimer act inactive | TR-FRET interf inactive | IN-LEDGF confirm inactive
O=[N+]([O-])c1ccc2c(c1)ncn2-c1ccccc1	none
Oc1cc(CNC2CCCCC2)c(O)cc1CNC1CCCCC1	LEDGF integ inh 13.8 | IN multimer act inactive | TR-FRET interf inactive | IN-LEDGF confirm 24.0
CCOC(=O)C1(Cc2ccccc2C)CCCN(C(=O)c2sccc2C)C1 (stereo not given)	none
CCc1ccc(NC(=O)c2cc(C(C)C)on2)cc1	none
Cc1oc(-c2ccc(Cl)cc2)nc1CS(=O)CC(=O)NCCCN1CCOCC1 (stereo not given)	LEDGF integ inh 17.6 | IN multimer act inactive | TR-FRET interf inactive | IN-LEDGF confirm inactive
COc1cc(C2C(C#N)=C(N)Oc3cc(C)oc(=O)c32)cc2c1OCO2 (stereo not given)	UHRF1 binding 42, LEDGF integ inh 20 | IN multimer act inactive | TR-FRET interf inactive | IN-LEDGF confirm 14
Cc1ccc(-c2cc(C(=O)O)c3cc(Br)ccc3n2)o1	LEDGF integ inh 14 | IN multimer act 16 | TR-FRET interf inactive | IN-LEDGF confirm inactive

Assay outcomes from PubChem BioAssay.
